Measured values from different studies.
Each line is one published result; the experiments were not run side by side.
CYP2C9: Cytochrome P450 2C9 (CYP2C9, Homo sapiens, UniProt P11712)

SMILES | tested on | assay | system | setting | quantity | result
CCC[C@@](N)(CO)CCc1ccc(OCCCCCC(C)C)cc1 | CYP2C9 | enzyme activity, inhibitor | – | – | IC50 | > 50 µM
COC(=O)C1CCN(C(=O)c2ccc(NCc3cnc4nc(N)nc(N)c4n3)cc2)CC1 | CYP2C9 | enzyme activity, inhibitor, luciferase | – | 10 µM | inhibition | -7.15%
CN1CCCCC1Cn1cc(C(=O)c2cc([N+](=O)[O-])ccc2I)c2ccccc21 (racemic) | – | metabolic stability | rat, liver microsomes | – | half-life | 13.7 min
Nc1c2c(nc3c1C(c1ccc(Cl)c(Cl)c1)c1ccc(OCC(=O)c4ccccc4)cc1O3)CCCC2 (stereo not shown) | SH-SY5Y | cell growth or viability, MTT | – | 25 µM | viability | 45.9%
CC[C@@H]1CN2CCc3c([nH]c4cccc(OC)c34)[C@H]2C[C@@H]1/C(=C\OC)C(=O)OC | mouse Hepatocyte | metabolic stability | hepatocytes | – | half-life | 11.2 min
Cc1cc(C)nc(Nc2ncc(C(=O)NCCc3c(C)[nH]c4ccccc34)cn2)c1 | – | metabolic stability | male Sprague-Dawley rat, hepatocytes | 1 µM | half-life | 22 min
Nc1c2c(nc3c1C(c1ccc(Cl)c(Cl)c1)c1ccc(OCC(=O)c4ccc(Cl)cc4)cc1O3)CCCC2 (stereo not shown) | SH-SY5Y | cell growth or viability, MTT | – | 0.4 µM | viability | 89.5%
COc1cc2c(cc1C(=O)Nc1ccc(C(C)(C)C)cc1)CCCCC2 | NHDF | cell growth or viability, ATP luminescence | – | 24 h | CC50 | 148 µM
COc1ccc(S(=O)(=O)Oc2ccc3c(c2)Oc2nc4c(c(N)c2C3c2cccc(OC)c2)CCCC4)cc1 (stereo not shown) | SH-SY5Y | cell growth or viability, MTT | – | 100 µM | viability | 48.9%
CCCCCn1cc(C(=O)Nc2cccc3ccccc23)c2ccccc21 | – | metabolic stability | Sprague-Dawley rat, liver microsomes | 1 µM, pH 7.4 | half-life | 2.21 min
Nc1c2c(nc3c1C(c1cccc([N+](=O)[O-])c1)c1ccc(OS(=O)(=O)c4ccc(F)cc4)cc1O3)CCCC2 (stereo not shown) | SH-SY5Y | cell growth or viability, MTT | – | 6.3 µM | viability | 63.4%
CCCCNC(=O)Oc1ccc(OCc2ccccc2)cc1 | – | metabolic stability | male Wistar rat, liver S9 | 1 µM, pH 7.4 | half-life | 7 min
C[C@]12CC[C@H](n3ccnc3)CC1=CC[C@@H]1[C@@H]2CC[C@]2(C)C(n3cnc4ccccc43)=CC[C@@H]12.Cl | – | – | male CD-1 mouse, plasma | oral, 10 mg/kg | bioavailability | > 100%
